A selection: hits, their analogues and other compounds. The true share with any hit is near 3.5%.
RGS4 inh = RGS4 inhibitors, primary screen, cell-based, HEK293 M3R inducible RGS4, calcium flux; Regulator of G-protein signaling 4 (Homo sapiens), P49798; Fluo-4 calcium flux; hits give high values; triggered by carbachol at its EC20; B-score at 10 µM; hit rate 0.45% among 310,000; AID 463165, 2010;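 active means B-score, a plate-corrected calcium signal, over three deviations above library mean, with baseline fluorescence within five deviations of library mean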;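 further: RGS4 expression induced by doxycycline in cells with stable M3 receptor; B-score is computed from the integrated fluorescence ratio over baseline after carbachol; higher B-score means a larger calcium signal and so more RGS4 inhibition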
MrgX1 ag = agonists of human MrgX1 receptor, primary screen, HEK293 cells, Fluo-4 calcium flux. Mas-related G-protein coupled receptor member X1 (Homo sapiens), Q96LB2. Fluo-4 calcium fluorescence, agonist mode; hits give high values. B-score at 10 µM. hit rate 0.44% among 310,000. AID 588627, 2011;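 active means calcium response B-score plate-corrected fluorescence ratio at least 3 library SD, with starting fluorescence B-score inside 5 SD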
Target sequence (Q96LB2 whole entry, looked up): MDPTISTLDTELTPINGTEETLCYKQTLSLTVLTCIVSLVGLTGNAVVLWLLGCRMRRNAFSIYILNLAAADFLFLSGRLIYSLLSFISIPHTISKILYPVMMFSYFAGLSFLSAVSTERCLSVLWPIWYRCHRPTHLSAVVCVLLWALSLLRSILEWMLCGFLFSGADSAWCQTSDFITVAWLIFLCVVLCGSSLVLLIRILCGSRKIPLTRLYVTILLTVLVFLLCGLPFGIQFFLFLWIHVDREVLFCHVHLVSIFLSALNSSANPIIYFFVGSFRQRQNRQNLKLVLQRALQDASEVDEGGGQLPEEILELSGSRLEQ
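System: HEK293 cells stably expressing human MrgX1 receptor; Dosing: test compound in the initial addition of three; Schedule: overnight plating, then 30 min 37 °C plus 30 min room-temperature dye loading; Detection: kinetic calcium dye fluorescence, Fluo-4 NW; Controls: per-plate positive and negative controls for Z′ factor.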
MrgX1 antag = antagonists of human MrgX1 receptor, primary screen, HEK293 cells, Fluo-4 calcium flux. hit rate 1.3% among 310,000. BAM8-22 antagonism; hits give low values. B-score at 10 µM. AID 588676, 2011. Mas-related G-protein coupled receptor member X1 (Homo sapiens), Q96LB2;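 active means calcium-response B-score plate-corrected more than 3 library SD below zero, starting fluorescence within 5 deviations, no agonist response on first addition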;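 further: peak minus trough fluorescence over baseline after final BAM8-22 challenge near maximal dose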
MrgX1 allo act = positive allosteric modulators of MrgX1, primary screen, HEK293 cells, Fluo-4 calcium flux. hit rate 0.63% among 310,000. AID 588675, 2011. FDSS; hits give high values. B-score at 10 µM;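 active means plate-corrected calcium response at least 3 library SD above typical, normal starting fluorescence, not activating the receptor alone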;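 further: compound read alongside a low EC10 to EC30 dose of BAM8-22 agonist; peak minus trough fluorescence over baseline measured at the second addition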
RGS4 act = RGS4 potentiators or activators, primary screen, cell-based, HEK293 M3R inducible RGS4, calcium flux; carbachol calcium flux Fluo4; hits give low values; B-score at 10 µM; hit rate 0.92% among 310,000; AID 463111, 2010;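 active means B-score of the integrated calcium signal more than 4 SD below the library mean, with starting fluorescence not abnormally high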;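 further: negative B-score means reduced calcium response which marks RGS4 activation or potentiation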
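Also added: carbachol at ECmax as muscarinic agonist stimulus; Assay system: HEK293 cells with stable M3R and inducible RGS4; Timing: overnight RGS4 induction, 30 min dye load 37 °C, 20 min compound RT; Measured by: Fluo4-AM (2 µM) calcium-flux fluorescence, kinetic read.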
RGS4 act valid = reduced carbachol calcium response, RGS4-induced M3R cells, confirmation, RGS4 activator project, cell-based, HEK293 M3R/RGS4 inducible, calcium flux, duplicate. hit rate 89% among 1,100. shares compounds with RGS4 act. inhibition, % at 10 µM. carbachol calcium flux Fluo4;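 active means inhibition above 3 SD of the buffer control wells, cut at about 41% in these data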;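 further: signal is the integrated peak-minus-minimum Fluo4 fluorescence over baseline ratio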
RGS4 act ctr = RGS4 activator counter-screen hit in non-induced cells. AID 602283. shares compounds with RGS4 act. hit rate 82% among 1,100. inhibition, % at 10 µM. HEK293 M3R non-induced RGS4, Fluo4 calcium flux; after carbachol challenge at its EC90;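 active means inhibition exceeding 3 SD of buffer-only control wells, cut at about 26% in these data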;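 further: percent drop in integrated peak-minus-baseline over baseline Fluo4 ratio after carbachol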
Active calls of the source: *.

Results for Cc1c(NC(=O)Nc2cc(Cl)ccc2Cl)c(=O)n(-c2ccccc2)n1C ?
RGS4 inh: inactive; MrgX1 ag: inactive; MrgX1 antag: inactive; MrgX1 allo act: inactive; RGS4 act: inactive

How did CC(=O)OC(C(=O)N1CCOCC1)c1c(F)cccc1F (stereo not given) do in these assays?
RGS4 inh: inactive; MrgX1 ag: inactive; MrgX1 antag: inactive; MrgX1 allo act: inactive; RGS4 act: inactive

What do the screens show for `COc1ccc(S(=O)(=O)n2cnc3cc(C)c(C)cc32)cc1C`?
RGS4 inh: inactive; MrgX1 ag: inactive; MrgX1 antag: inactive; MrgX1 allo act: inactive; RGS4 act: -10*; RGS4 act valid: 88.5*; RGS4 act ctr: 45.8*

How did Cc1c(C(=O)OCCN2CCCCC2)oc2ccccc12 do in these assays?
RGS4 inh: inactive; MrgX1 ag: inactive; MrgX1 antag: inactive; MrgX1 allo act: inactive; RGS4 act: -11*; RGS4 act valid: 94.0*; RGS4 act ctr: 91.3*

Results for O=C(Nc1ccccc1N1CCN(C(=O)c2ccccc2)CC1)c1ccc(Br)o1 ?
RGS4 inh: inactive; MrgX1 ag: inactive; MrgX1 antag: inactive; MrgX1 allo act: inactive; RGS4 act: -7.83*; RGS4 act valid: 48.5*; RGS4 act ctr: 0.0

What do the screens show for `O=C(c1cccnc1)c1ncc(C(F)(F)F)cc1Cl`?
RGS4 inh: inactive; MrgX1 ag: inactive; MrgX1 antag: inactive; MrgX1 allo act: inactive; RGS4 act: inactive

Results for COC(=O)C1CN(C(=O)C(C)Oc2cccc(C)c2C)c2ccccc2O1 (stereo not given) ?
RGS4 inh: inactive; MrgX1 ag: inactive; MrgX1 antag: inactive; MrgX1 allo act: inactive; RGS4 act: inactive

How did CCc1ccc(OCCNC(=O)c2ccccc2SCc2ccccc2)cc1 do in these assays?
RGS4 inh: inactive; MrgX1 ag: inactive; MrgX1 antag: inactive; MrgX1 allo act: inactive; RGS4 act: -11.3*; RGS4 act valid: 94.0*; RGS4 act ctr: 79.8*

Results for Cc1ccc(N(Cc2cc3ccccc3[nH]c2=O)C(=O)c2ccco2)c(C)c1 ?
RGS4 inh: inactive; MrgX1 ag: inactive; MrgX1 antag: inactive; MrgX1 allo act: inactive; RGS4 act: inactive

How did CC(C)CC(NC(=O)C(NC(=O)C1CCC(=O)N1C(=O)OCc1ccccc1)C(C)C)C(=O)N1CCCC1C(N)=O (stereo not given) do in these assays?
RGS4 inh: inactive; MrgX1 ag: inactive; MrgX1 antag: inactive; MrgX1 allo act: inactive; RGS4 act: inactive

Results for O=C(O)c1cccc(Nc2nc(-c3cccnc3)nc3ccccc23)c1 ?
RGS4 inh: inactive; MrgX1 ag: inactive; MrgX1 antag: inactive; MrgX1 allo act: inactive; RGS4 act: inactive

How did COc1ccc(C(=O)Nc2ccccc2N2CCN(C(=O)c3ccccc3)CC2)cc1Br do in these assays?
RGS4 inh: inactive; MrgX1 ag: inactive; MrgX1 antag: inactive; MrgX1 allo act: inactive; RGS4 act: -9.45*; RGS4 act valid: 64.5*; RGS4 act ctr: 26.3*

Results for COC(=O)c1ccc(CN2CCCC(CCC(=O)NCc3ccc(C)o3)C2)cc1 (stereo not given) ?
RGS4 inh: inactive; MrgX1 ag: inactive; MrgX1 antag: inactive; MrgX1 allo act: inactive; RGS4 act: -8.99*; RGS4 act valid: 88.0*; RGS4 act ctr: 70.8*

High-throughput results deposited in PubChem by Johns Hopkins Ion Channel Center.
